The list is a sample of the results.
Apaf-1 act: activators of human Apaf-1 apoptosome, primary screen, biochemical, DEVD-Rh110 fluorescence, uHTS; Apoptotic protease-activating factor 1 (Homo sapiens), O14727; Apaf-1 apoptosome caspase-3 activation; active compounds read low; activity change, negative = activation, % at 20 µM; 330,000 compounds, 0.31% hits; AID 489031, 2010;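 active = activity change at or below -40% at 20 µM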
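Schedule: 30 min preincubation, 50 min reaction, room temperature / System: biochemical Apaf-1 apoptosome reconstitution / Medium: 20 mM HEPES pH 7.5 with CHAPS, BSA / Evaluation: Caspase-3 cleavage activity downstream of Apaf-1 activation / Detection: Caspase-3-released Rh110 fluorescence, 540 nm emission, 480 nm excitation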
Rh110 interf act: Rh110 fluorescence interference by putative Apaf-1 activators, confirmation, artefact control for Apaf-1 activator project, biochemical, 20 µM | shares compounds with Apaf-1 act | quenched caspase reaction, Ex480/Em540 | fluorescence interference (activity change), % at 20 µM, hits read low | 980 tested, under 10 active;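 active = mean activity change at or below -40% when tested at 20 µM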
Apaf-1 act conf2: Apaf-1 activators, single-dose retest, confirmation, biochemical, fluorescence, DEVD-Rh110, 20 µM; shares compounds with Apaf-1 act; reconstituted apoptosome caspase-3 activity; active compounds read low; activity change, negative = activation, % at 20 µM; 980 compounds, 5% hits;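 active = mean activity change at or below -40%, meaning activation of 40% or more, at 20 µM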
Large screens that a line does not name were inactive (follow-up assays come after a bar, where shown).

C#CCOCCOCCOCCNc1nc(N2CCN(C(=O)CCCCCCCCCCNC(=O)[C@H]([C@@H](C)CC)n3cc(CCCCCN)nn3)CC2)nc(N2CCN(C(=O)CCCCCCCCCCNC(=O)[C@H](CO)n3cc(CCCCCN)nn3)CC2)n1	none
O=C1C=C(Nc2cccc3cccnc23)c2ccccc2C1=O	none
C#CCOCCOCCOCCNc1nc(N2CCN(C(=O)CCCCCCCCCCNC(=O)Cn3cc(C[C@@H](C)O)nn3)CC2)nc(N2CCN(C(=O)CCCCCCCCCCNC(=O)[C@H](CCCCN)n3cc(C[C@@H](C)CC)nn3)CC2)n1	none
O=S(=O)(c1ccc(Br)cc1)N1CCN(c2ccc3nnc(-c4ccccc4)n3n2)CC1	none
COc1ccc(-c2cc(-c3ccc(F)cc3)nc(N3CCN(C)CC3)n2)cc1	none
CCOC(=O)NNc1ccc2nonc2c1[N+](=O)[O-]	none
Cc1ccc(-c2nn3c(C)nnc3c3ccccc23)cc1S(=O)(=O)NCc1ccco1	none
C=CCN(CC=C)Cc1c(O)ccc2c1oc(=O)c1ccccc12	none
CCN1CCN(Cc2ccc(NC(=O)c3cc(NC(=O)c4cc(-c5ccc(OC)cc5)n[nH]4)cc(OC)c3)cc2C(F)(F)F)CC1	none
Cc1ccc(Oc2nsnc2N2CCOCC2)cc1	Apaf-1 act -106 | Rh110 interf act inactive | Apaf-1 act conf2 inactive
COc1ccc2sc3ccccc3c(=O)c2c1	Apaf-1 act -76.7 | Rh110 interf act inactive | Apaf-1 act conf2 inactive
O=C(NC1(O)C(=O)c2ccccc2C1=O)c1ccccc1	none
COc1cccc2nc3cc(C)c(C)cc3nc12	none
O=C(O)CCC1c2cc3c4cc2OC2Oc5cc6c(cc51)C(CCC(=O)O)c1cc5c7cc1OC(O6)c1cc6cc(c1)Oc1cc(cc(C(=O)O)c1)Oc1cc8cc(c1)C(Oc1cc(c(cc1C5CCC(=O)O)C3CCC(=O)O)OC(O4)c1cc(cc(c1)Oc1cc(cc(C(=O)O)c1)O8)Oc1cc(cc(C(=O)O)c1)Oc1cc(cc2c1)Oc1cc(cc(C(=O)O)c1)O6)O7 (configuration not stated)	none
Nc1ccc(C(=O)N/N=C/c2cccc(Oc3ccccc3)c2)cc1	Apaf-1 act -64 | Rh110 interf act inactive | Apaf-1 act conf2 inactive
CCN(CC)C(=O)[C@H]1CC(CC(=O)NCCCN(C)C)C(=O)N2CCc3c([nH]c4ccccc34)[C@]12C (some centres not stated)	none
Cc1cccc(NC(=O)NCc2ccc3c(c2)cc(C)n3C)c1	none
COc1ccc(NC(=O)CN2CCC(C)CC2)cc1	Apaf-1 act -51.9 | Rh110 interf act inactive | Apaf-1 act conf2 inactive
CC1=NN(c2ccc(Br)cc2)C(=O)/C1=C/c1cccs1	none
COC(=O)c1ccc(COC(=O)CCS(=O)(=O)c2ccc(C)cc2)cc1	Apaf-1 act -53 | Rh110 interf act inactive | Apaf-1 act conf2 inactive
COc1ccc(C(CNC(=O)c2cccn2C)N2CCOCC2)cc1 (configuration not stated)	none
C=CCN1C(=O)C2(OCCCO2)c2ccccc21	Apaf-1 act -42 | Rh110 interf act inactive | Apaf-1 act conf2 inactive
CCOc1ccc2nc(N(CCN(C)C)C(=O)c3ccc4c(c3)CCCC4)sc2c1	none
Cc1ccc(C(=O)N/C(=C\c2ccc(-c3ccccc3[N+](=O)[O-])o2)C(=O)NCCCN(C)C)cc1	none
O=C(CSc1ccccn1)N1CCN(c2ccccc2)CC1	Apaf-1 act -49 | Rh110 interf act inactive | Apaf-1 act conf2 inactive
COc1cc(/C=C2\C(=O)N(c3ccc(S(N)(=O)=O)cc3)N=C2C)ccc1OC(=O)c1ccco1	none
Cc1ccc(N=Nc2c(N)[nH]n3c(=O)cc(-c4ccccc4)nc23)cc1	none
NC(=O)N(CCC(=O)O)c1ccccc1	Apaf-1 act -47.3 | Rh110 interf act inactive | Apaf-1 act conf2 inactive
Cc1ccc(NC2=CC(=O)C(=O)c3ccccc32)cc1	none
COc1ccc(/C=N/NC(=O)CNC(=O)/C=C/c2ccco2)cc1OC	Apaf-1 act -408 | Rh110 interf act inactive | Apaf-1 act conf2 inactive
CCCCNC(=O)C(C1CCCCC1)N(CCN(C)C)C(=O)CCCN1C(=O)NC(c2ccc(-c3ccccc3)cc2)C(C(=O)OCc2ccccc2)=C1C (configuration not stated)	none
CC(C)(C)C1CCC(CN2C(Nc3ccccc3)=NC[C@@H]2Cc2ccccc2)CC1 (some centres not stated)	none
COc1ccc(/C=C/C(=O)Nc2cc(C)nn2-c2nc3ccccc3[nH]2)cc1	Apaf-1 act -56.2 | Rh110 interf act inactive | Apaf-1 act conf2 inactive
CCc1ccc2[nH]c(C(=O)Nc3ccc(Br)c(C)n3)cc2c1	Apaf-1 act -484 | Rh110 interf act inactive | Apaf-1 act conf2 inactive
NC1(C#Cc2ccc3c(=O)c4ccccc4sc3c2)CCCCC1	none

Bioassay records as filed in PubChem BioAssay.
